# OPRM1-OPRD1 inv – inverse agonists of human mu-delta opioid receptor heterodimerization; P35372+P41143; cell-based MOR-DOR heterodimer luminescence, inverse agonism; inhibition, % at 9.3 µM; 340,000 tested, 0.21% active; in the data active = inhibition above about 22%, passing the limit was not always enough;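 note: 0% = cells with DMSO and 100% = wells without cells with DMSO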
# MOR-DOR ag – OPRM1-OPRD1 heterodimerization agonism; P35372+P41143; cells, luminescence; activation, % at 9.3 µM; 340,000 tested, 0.3% active; AID 504326; in the data active = activation above about 18%;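 note: 0% = vehicle-treated cells and 100% = reference agonist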
# Arr AP2 block – inhibitors of human beta-arrestin and AP2 interaction; FITC-arrestin peptide / GST-AP2 beads, flow cytometry; AP2 beta2 appendage carries R879A mutation; inhibition, % at 10 µM; 340,000 tested, 0.31% active;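 active = inhibition above a set limit, near 3 SD of compounds lacking own fluorescence, cut at about 54% in these data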;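 note: plate controls were DMSO wells for no effect and 5 µM unlabelled arrestin peptide for full effect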
#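 System: GST-tagged AP2 beta2-adaptin appendage (R879A) on 4 µm glutathione beads / Reagent: FITC-arrestin peptide, 50 nM / Detection: HyperCyt-sampled flow cytometry, FL1 channel, ex 488/em 535 nm / Timing: 12 min plus 1 h, RT / Buffer or medium: PBS plus Tween 20 (0.05%) and BSA (0.1%)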
# HTR5A inv ag – counter-screen for OPRM1-OPRD1 inverse agonists: human HTR5A inverse agonism; P47898; HTR5A cell line, luminescence; inhibition, % at 9.3 µM; 340,000 tested, 0.083% active; AID 504634; in the data active = inhibition mostly above about 23%, no sharp cut-off; inactive = mostly below about 18%;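 note: 0% = cells with DMSO and 100% = no-cell wells with DMSO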
# Target sequence (P47898 whole entry, looked up): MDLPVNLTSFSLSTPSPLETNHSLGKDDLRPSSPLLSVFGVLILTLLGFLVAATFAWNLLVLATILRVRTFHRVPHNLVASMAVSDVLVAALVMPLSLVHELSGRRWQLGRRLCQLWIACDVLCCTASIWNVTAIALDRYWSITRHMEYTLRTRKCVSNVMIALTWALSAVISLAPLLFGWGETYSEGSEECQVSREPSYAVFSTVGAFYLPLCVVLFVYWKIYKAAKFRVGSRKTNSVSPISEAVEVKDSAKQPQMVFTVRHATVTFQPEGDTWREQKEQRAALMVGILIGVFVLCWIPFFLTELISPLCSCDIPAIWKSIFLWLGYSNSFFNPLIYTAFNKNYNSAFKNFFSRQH
# DAGLB inh – blocks human DAGLB lipase activity. Q8NCG7. HEK293T DAGLB membrane lysate, EnzChek fluorogenic substrate. 340,000 tested, 0.059% active. inhibition, % at 5.17 µM; in the data active = inhibition above about 34%;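 note: 0% = enzyme with vehicle and 100% = wells lacking enzyme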
# HTR5A ag ctr – HTR5A agonism, opioid heterodimer counter-screen | P47898 | HTR5A agonist assay, luminescence, cell-based | activation, % at 9.3 µM | 340,000 tested, 0.61% active; in the data active = activation mostly above about 9.5%, no sharp cut-off; inactive = mostly below about 7.6%;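 note: 0% = cells with vehicle only and 100% = reference agonist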
# * hit, by the source's call; i = inactive; . = no result shown. In the library only some 1.4% were active in any assay of this set; here they are far more common.
SMILES,OPRM1-OPRD1 inv,MOR-DOR ag,Arr AP2 block,HTR5A inv ag,DAGLB inh,HTR5A ag ctr
CCCCCCC1CC(=CN(C)C)C(=O)O1 (stereo unspecified),.,.,.,.,-3.1,.
CC1(C)Cc2cccc(OCC(=O)OCC(=O)Nc3ccc(S(N)(=O)=O)cc3)c2O1,.,.,.,.,-4.1,.
CC(C)(C)OC(=O)C[C@@H]1C/C=C\C[C@@H](CC(=O)N(CCO)Cc2ccccc2)C(=O)NC[C@H](c2ccccc2)OC1=O,4.3,-0.7,.,23.6,-1.9,11.6*
C=C(C)Cn1c(SCC)nc2ccccc2c1=O,-33.4,5.8,13.1,6.6,-0.8,11.6*
CC1CN(C2CCCCC2)C(=O)NC1=O (stereo unspecified),20.0,-3.8,2.9,17.3,-0.8,-4.8
CC1C(=O)Nc2ccc(S(=O)(=O)N3CCN(c4cccc(C(F)(F)F)c4)CC3)cc2NC1=O (stereo unspecified),0.3,-0.1,6.1,-44.0,-17.5,6.1
Cc1ccc(-n2[nH]c(C)c(C=Nc3ccc4[nH]c(=O)[nH]c4c3)c2=O)cc1C,-114.5,24.9*,27.3,-42.3,2.1,22.2*
COc1ccccc1NC(=O)Nc1nnc(C(C)c2ccccc2)s1 (stereo unspecified),-19.2,4.1,35.5,-42.4,0.5,11.5*
Cc1cccc2c1N(CCCOc1ccc(C(C)(C)C)cc1)C(=O)C2=O,30.2*,-5.1,4.1,-13.6,14.8,4.7
CN1C(=O)C(N=Nc2ccc([N+](=O)[O-])cc2)SC1=S (stereo unspecified),5.8,-1.2,0.7,-1.0,4.0,0.3
N#CC(=C1C=CC(=NO)C(Cl)=C1)c1ccc(Cl)cc1,8.7,-2.0,-12.2,-0.7,-0.2,0.2
CN(CCO)c1cc(N(C)CCO)c([N+](=O)[O-])cc1[N+](=O)[O-],-1.4,0.3,14.2,-3.9,-1.6,11.7*
O=C(Nc1ccc(Cl)cc1)/C(=C/c1cccc(O)c1)c1nc2ccccc2s1,-33.7,6.5,.,-41.4,6.0,11.3*
CCCN1CCC(=O)N(CCOc2ccccc2)CC1,11.3,-2.0,-6.9,3.5,-1.6,4.0
N/C(=N\OC(=O)c1ccc(Cl)cc1)c1cccnc1,-55.0,9.3,7.9,-22.7,-7.5,13.6*
O=C(COC(=O)/C=C/c1cccc(C(F)(F)F)c1)Nc1cccc(S(=O)(=O)NC2=NCCC2)c1,.,.,.,.,0.3,.
Cc1ccc(S(=O)(=O)c2c(C)cc(C)nc2N2CCOCC2)cc1,10.7,-2.3,4.1,-2.9,-1.9,-1.0
CCOc1cc(/C=C2\C(=O)N(Cc3ccc(C)cc3)C(C)=C2C(=O)OC)ccc1O,-9.7,2.3,13.3,-40.0,5.5,16.0*
CCN(CC)c1ccc(NC(=O)Nc2cccc(C(C)=O)c2)cc1,-3.9,0.9,34.5,-33.9,5.6,13.0*
Fc1ccc(NC(=S)NNc2ncc(C(F)(F)F)cc2Cl)c(F)c1,56.0*,-9.9,-9.2,38.6*,-2.3,-14.8
O=C(CN(C1CCCCC1)S(=O)(=O)c1ccc(Cl)cc1)NCc1cccnc1,9.1,-1.8,-3.7,-1.1,2.2,13.3*
O=C1CSC(=S)N1Cc1cccs1,-7.2,1.4,7.2,-2.9,-4.1,0.7
COc1ccccc1S(=O)(=O)N(C)C[C@@H]1OCc2cnnn2CCCC(=O)N([C@@H](C)CO)C[C@H]1C,.,.,.,.,0.5,.
CCOC(=O)C1CCN(CC(O)COCc2ccc(Cl)cc2)CC1 (stereo unspecified),15.3,-3.0,44.3,-44.1,-2.6,11.7*
CN1/C(=C\C(=O)COc2ccc3c(c2)OCO3)C(C)(C)c2ccccc21,-18.1,3.1,4.3,18.2,-8.1,13.8*
Cc1ccc(S(=O)(=O)N(C)C[C@@H]2OCc3cnnn3CCCC(=O)N([C@@H](C)CO)C[C@H]2C)cc1,.,.,.,.,-3.8,.
CC[C@@H](C(=O)[C@@H](C)[C@@H](O)[C@H](C)[C@@H]1O[C@@H]([C@@H](CC)C(=O)O)CC[C@@H]1C)[C@H]1O[C@]2(C=C[C@@H](O)[C@]3(CC[C@@](C)([C@H]4CC[C@](O)(CC)[C@H](C)O4)O3)O2)[C@H](C)C[C@@H]1C,i,104.1*,-1.8,-115.3,1.3,39.6*

# Screening results: PubChem, several laboratories
